MT stabilizer – microtubule stabilization, imaging screen; % tubulin-high responders, % at 10 µM; 200,000 tested, 0.83% active; HeLa tubulin immunostaining HCS, 24 h; share of cells brighter than vehicle mean+2SD;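 active = plate Z-score above 3 for both tubulin-high and condensed-nucleus cell shares, with cell loss under 80%, at 10 µM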;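 also: anti alpha tubulin signal scored within the nucleus-defined area of each cell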
Insulin prom inh – TRM-6 insulin promoter activity inhibition; TRM-6 cells, insulin promoter-eGFP reporter, imaging; reporter expression induced with tamoxifen; inhibition, % at 2 µM; AID 1273; 130,000 tested, 0.9% active;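 active = inhibition above the mean plus 3 SD, with well images judged a real hit on visual review, cut at about 60% in these data, passing the limit was not always enough; inconclusive = inhibition over the cutoff but images rejected on review; inactive = inhibition not above the cutoff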
b-catenin transl – modulators of beta-catenin nuclear translocation | HeLa beta-catenin nuclear translocation, immunofluorescence imaging | nuclear translocation activity, % at 5 µM | 190,000 tested, 0.3% active;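 active = nuclear translocation activity above 50% at 5 µM, with a well cell count of 50 or more; inconclusive = wells under 50 cells across six images, flagged as toxic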;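 also: per-cell ratio of nuclear to cytoplasmic median beta-catenin stain intensity; plate controls were DMSO negative control for no effect and GSK-3 inhibitor IX positive control for full effect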
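assay system = human HeLa cells, endogenous beta-catenin | times = compound treatment 24 h, 37°C, 5% CO2 | detection = Anti-beta-catenin immunofluorescence on PFA-fixed, Triton-permeabilized cells, DAPI nuclei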
HSV replic up – increases HSV replication in cells. maximum fold increase. AID 1956. 220,000 tested, 0.005% active. HSV replication augmentation in cells, fold increase; in the data active = maximum fold increase above about 1.5; inconclusive = no clear call, values can overlap the other calls; tested in PC3 cells
ROMK primary – modulates human ROMK potassium channel activity; P48048; Tet-inducible ROMK, thallium flux fluorescence; actives lie on both sides; B-score at 10 µM; 130,000 tested, 2% active; AID 1918;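 active = signal ratio slope over the read window, or its plate-corrected B-score, at least 3 SD from the plate mean, either direction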;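 also: B-score of the F/F0 ratio slope over 7 to 12 s after thallium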
Target sequence (P48048 whole entry, looked up): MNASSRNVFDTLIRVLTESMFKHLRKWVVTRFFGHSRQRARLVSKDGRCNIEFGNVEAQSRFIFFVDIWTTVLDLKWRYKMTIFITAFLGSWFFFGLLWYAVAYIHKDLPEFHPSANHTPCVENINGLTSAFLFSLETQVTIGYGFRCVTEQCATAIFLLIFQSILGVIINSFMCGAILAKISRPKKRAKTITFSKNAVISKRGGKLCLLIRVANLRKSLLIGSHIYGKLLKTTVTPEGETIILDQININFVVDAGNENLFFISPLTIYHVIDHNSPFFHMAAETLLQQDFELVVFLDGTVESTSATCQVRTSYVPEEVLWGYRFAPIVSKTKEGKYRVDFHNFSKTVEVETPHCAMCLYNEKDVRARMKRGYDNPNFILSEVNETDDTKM
* = called active by the depositor; i = inactive; ? = inconclusive; / = no result given. Only some compounds are listed: those with a hit (about 2.4% of all), similar ones and a draw of the others.

SMILES	MT stabilizer	Insulin prom inh	b-catenin transl	HSV replic up	ROMK primary
O=C(/C=C/c1ccccc1[N+](=O)[O-])NCc1ccncc1	3	/	-1	i	0.46
O=C(Nc1ccc(N2CCOCC2)cc1)C1(c2ccc(Cl)cc2)CCC1	9.9*	/	0	i	1.4
COc1ccc(/C=N/n2c(SC)nnc2-c2ccccc2)cc1C	27*	33	2	i	/
CNC(=O)c1ccccc1-c1cn(C)c2ccccc2c1=O	4	17	-2	i	1.7
CCCCC(=NCCc1c(C)[nH]c2ccccc12)C1=C(O)CC(c2ccccc2)CC1=O (stereo unspecified)	9	-60	50*	i	/
Cc1ccc(C(=O)NCC(=O)OC(C)C(=O)NCCC2=CCCCC2)cc1C (stereo unspecified)	3	-21	-1	i	-0.34
Cc1nc(N/N=C/c2ccc(O)cc2)c2cnn(-c3ccccc3)c2n1	3	89*	-4	i	-0.41
c1ccc(CCn2nnnc2C(c2cccs2)N2CCOCC2)cc1 (stereo unspecified)	/	/	2	i	/
COc1ccc(NC(=O)/C(C#N)=C\C=C\c2ccco2)cc1	19*	/	9	i	1.8
CCOC(=O)/C(C#N)=C/c1cc2ccc(C)cc2nc1Cl	3	65	-2	i	-0.17
CCCCN(C)CCC(=O)Nc1ccc(F)c(F)c1	2	-17	5	i	/
FC(F)(F)c1cccc(NC(=S)NNC(=S)Nc2cccc(C(F)(F)F)c2)c1	/	/	4	i	/
CCOC(=O)N1CCN(C(=O)c2ccc(OC)c(S(=O)(=O)N3CCOCC3)c2)CC1	1	78*	-3	i	-0.014
CCCC(=O)n1nc(-c2cccnc2)nc1N	3	94*	0	i	/
COc1ccccc1-n1cnc2cc(NCc3cccs3)ccc21	18*	-257	162*	i	/
CC1CCN(c2ccc([N+](=O)[O-])cc2C(=O)O)CC1	4	27	-2	i	0.035
CCC(=O)NC(=S)Nc1ccc(N2CCN(C(=O)c3ccc(Cl)cc3)CC2)cc1	5	/	0	i	-0.12
N#Cc1ccccc1CSc1nc(N2CCCCC2)nc(N2CCCCC2)n1	3	-16	1	i	/
Cc1cc(-c2ccccc2C(=O)O)on1	7	/	-2	i	/
Cc1ccc(C(=O)c2cc([N+](=O)[O-])ccc2N2CCCCC2)cc1	9	/	72*	i	1.8
Cc1ccc(OCC(=O)Nc2ccc(O)c(-c3nc4ccccc4o3)c2)cc1	3	6	-2	/	/
Cc1cccc(C(=O)Nc2ccc(N3CCN(S(C)(=O)=O)CC3)cc2)c1	4	/	-1	i	0.13
O=C(COc1ccccc1)Nc1ccc(Cl)cn1	5	11	2	i	-0.27
CC(Sc1nnc(-c2ccc(O)cc2)o1)C(=O)Nc1cccc2ccccc12 (stereo unspecified)	2	77*	-3	i	0.61
Cn1cnc2c(N3CCCCC3)nccc21	1	0	-1	i	/
SMILES	MT stabilizer	Insulin prom inh	b-catenin transl	HSV replic up	ROMK primary
COc1cc(/C=C2\SC(=S)N(c3cccnc3)C2=O)ccc1O	/	/	6	2.8*	/
CCCC(=O)n1nc(-c2ccc(Cl)cc2)nc1SC	2	75*	/	/	/
C=CCNC(=S)NNC(=O)CC12CC3CC(CC(C3)C1)C2	/	/	1	i	/
Cc1cc(C(=O)COC(=O)Cc2n[nH]c(=O)c3ccccc23)c(C)n1-c1ccc2c(c1)OCO2	2	3	0	i	/
CCOC(=O)N1CCN(C(=O)CN(Cc2ccccc2)S(C)(=O)=O)CC1	6	25	1	i	0.78
Cc1ccc(-c2nc3ccccc3[nH]2)cc1NC(=O)c1ccc2c(c1)OCO2	3	/	4	i	0.51
Cc1ccc(NS(=O)(=O)c2cc(OCC(N)=O)c(C)cc2Cl)cc1C	3	31	8	i	-3.1*
CCOC(=O)c1[nH]c2c(c1C)C(=O)CC(c1ccc(OCC)c(OC)c1)C2 (stereo unspecified)	2	48	-1	i	0.069
Cc1nnc(-c2cnn(C)c2N)n1Cc1cccc(Cl)c1	2	89*	2	i	0.31
COCCCn1c(=S)[nH]c2c(sc3ccccc32)c1=O	3	36	-2	i	5.3*
COc1cc2c(cc1OC)C(c1cccs1)N(C(=O)c1ccncc1)CC2 (stereo unspecified)	23*	/	32	i	0.52
Cc1cnc(C(=O)Nc2ccc(C(C)C)cc2)cn1	18*	-56	19	i	0.33
Cc1ccc(-c2nn(-c3ccccc3)cc2C(=O)N2CCN(c3ccccn3)CC2)cc1	5	/	-2	i	0.33
CCCSc1nnc(NC(=O)Nc2ccc(C)cc2)s1	/	/	0	i	/
COc1ccc(CN2C3CCCC2CC(NC(=O)Nc2ccccc2)C3)cc1 (stereo unspecified)	3	81*	-3	i	/
O=C1CC(/C=C/c2ccccn2)=Nc2ccccc2N1	7.4*	14	0	/	0.64
CC1Cc2ccccc2N1C(=O)c1cccnc1 (stereo unspecified)	2	0	0	i	/
NN=C1c2cc([N+](=O)[O-])ccc2-c2ccc([N+](=O)[O-])cc21	6	/	0	i	0.4
CCCCOc1ccc(Br)cc1/C(C)=N/NC1=NCCN1	8	-356	52*	i	/
CCOc1ccccc1NC(=O)Cn1nnc(-c2ccc(OCC)c(OCC)c2)n1	5	/	-9	i	/
CCOc1ccc(S(=O)(=O)Nc2cc(OC)ccc2OC)cc1	11	-49	52*	i	/
COc1ccc(NC(=O)N2CCN(C(=O)C(Cc3ccc(F)cc3)NC(C)=O)CC2)cc1 (stereo unspecified)	3	/	-2	i	0.52
COc1c2ccoc2nc2c(OC)c(OCC(OC(C)=O)C(C)(C)O)ccc12 (stereo unspecified)	2	/	-2	/	/
O=C(Nc1nc2ccccc2s1)C1CC(=O)N(c2ccccc2)C1 (stereo unspecified)	2	0	1	i	/
Nc1[nH]n2c(=O)c3c(nc2c1N=Nc1ccccc1)CCCC3	14	/	9	i	0.049
Cc1ccc(N=Nc2c(N)nn3c(C)cc(C)nc23)cc1	3	82*	-2	i	-0.02
CC(=O)NC1=NN(C(C)=O)C(c2ccc(F)cc2)S1 (stereo unspecified)	5	83*	-2	i	0.72
C/C(=N/NC(=O)c1cc2ccccc2cc1O)C1C(=O)c2ccccc2C1=O	1	56	/	i	4.8*
O=C(C1=C[C@@H](c2ccccc2)C[C@@H](OCc2ccc(CO)cc2)O1)N1CCN(Cc2ccc3c(c2)OCO3)CC1	13*	/	14	i	/

Screening data as filed in PubChem.
